Test results reported in ChEMBL document CHEMBL3259629, “Discovery and optimization of piperidyl-1,2,3-triazole ureas as potent, selective, and in vivo-active inhibitors of α/β-hydrolase domain containing 6 (ABHD6)” (J Med Chem, 2013).

How the values were obtained:
[1] = target: T1, Patatin-like phospholipase domain-containing protein 6 (Mus musculus) (UniProt Q3TRM4); conditions: Neuro2a, 3 nM
T1 sequence (whole entry): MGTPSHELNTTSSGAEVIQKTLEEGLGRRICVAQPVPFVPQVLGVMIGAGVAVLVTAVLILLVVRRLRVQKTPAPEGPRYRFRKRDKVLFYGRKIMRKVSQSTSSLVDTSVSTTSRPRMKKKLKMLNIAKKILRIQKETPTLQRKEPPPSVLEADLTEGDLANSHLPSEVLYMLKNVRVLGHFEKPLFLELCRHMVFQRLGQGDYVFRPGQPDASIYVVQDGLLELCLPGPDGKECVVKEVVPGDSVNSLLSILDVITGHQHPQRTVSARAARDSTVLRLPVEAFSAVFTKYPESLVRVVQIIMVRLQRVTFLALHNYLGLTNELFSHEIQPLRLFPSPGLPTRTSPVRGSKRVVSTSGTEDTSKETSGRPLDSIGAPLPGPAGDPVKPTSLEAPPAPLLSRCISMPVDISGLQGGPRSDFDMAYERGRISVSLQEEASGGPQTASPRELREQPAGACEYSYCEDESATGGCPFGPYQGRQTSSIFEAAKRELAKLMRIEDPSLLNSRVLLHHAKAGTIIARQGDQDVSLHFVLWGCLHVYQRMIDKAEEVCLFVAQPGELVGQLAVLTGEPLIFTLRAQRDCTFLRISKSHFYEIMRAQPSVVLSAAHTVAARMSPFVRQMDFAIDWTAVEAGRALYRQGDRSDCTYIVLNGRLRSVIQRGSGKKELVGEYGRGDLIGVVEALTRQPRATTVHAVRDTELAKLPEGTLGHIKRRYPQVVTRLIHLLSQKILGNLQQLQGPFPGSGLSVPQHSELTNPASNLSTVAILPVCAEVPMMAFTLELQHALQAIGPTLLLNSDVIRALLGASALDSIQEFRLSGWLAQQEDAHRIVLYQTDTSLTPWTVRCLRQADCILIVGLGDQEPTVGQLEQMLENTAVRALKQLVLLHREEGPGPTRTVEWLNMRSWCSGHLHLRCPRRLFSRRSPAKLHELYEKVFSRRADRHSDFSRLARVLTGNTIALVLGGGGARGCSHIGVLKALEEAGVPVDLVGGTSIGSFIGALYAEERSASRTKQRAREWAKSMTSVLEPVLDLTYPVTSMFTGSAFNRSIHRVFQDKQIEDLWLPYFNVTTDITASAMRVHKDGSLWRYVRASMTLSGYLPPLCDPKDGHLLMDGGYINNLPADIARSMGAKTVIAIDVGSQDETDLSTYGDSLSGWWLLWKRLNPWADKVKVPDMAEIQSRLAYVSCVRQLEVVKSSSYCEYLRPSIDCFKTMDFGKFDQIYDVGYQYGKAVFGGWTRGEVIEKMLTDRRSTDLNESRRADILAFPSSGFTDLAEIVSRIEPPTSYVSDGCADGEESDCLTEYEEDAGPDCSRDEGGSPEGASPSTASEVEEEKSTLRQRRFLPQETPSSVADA

[2] = target: T2, Platelet-activating factor acetylhydrolase IB subunit alpha1 (Mus musculus) (UniProt Q61205); conditions: Neuro2a, 3 nM
T2 sequence (whole entry): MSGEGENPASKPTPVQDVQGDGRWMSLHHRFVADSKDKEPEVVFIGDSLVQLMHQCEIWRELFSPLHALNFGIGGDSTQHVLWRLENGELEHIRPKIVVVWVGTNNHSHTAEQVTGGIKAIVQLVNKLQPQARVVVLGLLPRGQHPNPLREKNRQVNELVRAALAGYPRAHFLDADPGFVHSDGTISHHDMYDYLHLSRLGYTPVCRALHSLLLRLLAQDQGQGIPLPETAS

[3] = target: T3, Serine protease HTRA2, mitochondrial (Mus musculus) (UniProt Q9JIY5); conditions: Neuro2a, 3 nM
T3 sequence (whole entry): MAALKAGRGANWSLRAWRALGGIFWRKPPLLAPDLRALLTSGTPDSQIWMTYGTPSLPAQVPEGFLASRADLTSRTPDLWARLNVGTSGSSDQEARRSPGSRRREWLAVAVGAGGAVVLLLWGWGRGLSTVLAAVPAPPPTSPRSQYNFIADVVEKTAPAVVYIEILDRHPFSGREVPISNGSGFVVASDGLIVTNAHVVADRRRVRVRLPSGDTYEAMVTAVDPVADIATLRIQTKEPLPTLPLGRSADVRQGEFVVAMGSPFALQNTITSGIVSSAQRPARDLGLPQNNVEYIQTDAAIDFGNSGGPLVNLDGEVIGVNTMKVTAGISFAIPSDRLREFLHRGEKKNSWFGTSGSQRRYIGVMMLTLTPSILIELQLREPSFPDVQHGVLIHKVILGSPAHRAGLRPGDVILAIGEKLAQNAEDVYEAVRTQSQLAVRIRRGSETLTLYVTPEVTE

[4] = target: T4, Diacylglycerol lipase-beta (Mus musculus) (UniProt Q91WC9); assay: Inhibition of FP-rhodamine-labelled recombinant mouse DAGLbeta expressed in HEK293T cells at 1 uM preincubated for 30 mins followed by FP-rhodamine labelling measured after 30 mins by gel-based competitive ABPP assay; assay type: cell-based; conditions: HEK-293T
T4 sequence (whole entry): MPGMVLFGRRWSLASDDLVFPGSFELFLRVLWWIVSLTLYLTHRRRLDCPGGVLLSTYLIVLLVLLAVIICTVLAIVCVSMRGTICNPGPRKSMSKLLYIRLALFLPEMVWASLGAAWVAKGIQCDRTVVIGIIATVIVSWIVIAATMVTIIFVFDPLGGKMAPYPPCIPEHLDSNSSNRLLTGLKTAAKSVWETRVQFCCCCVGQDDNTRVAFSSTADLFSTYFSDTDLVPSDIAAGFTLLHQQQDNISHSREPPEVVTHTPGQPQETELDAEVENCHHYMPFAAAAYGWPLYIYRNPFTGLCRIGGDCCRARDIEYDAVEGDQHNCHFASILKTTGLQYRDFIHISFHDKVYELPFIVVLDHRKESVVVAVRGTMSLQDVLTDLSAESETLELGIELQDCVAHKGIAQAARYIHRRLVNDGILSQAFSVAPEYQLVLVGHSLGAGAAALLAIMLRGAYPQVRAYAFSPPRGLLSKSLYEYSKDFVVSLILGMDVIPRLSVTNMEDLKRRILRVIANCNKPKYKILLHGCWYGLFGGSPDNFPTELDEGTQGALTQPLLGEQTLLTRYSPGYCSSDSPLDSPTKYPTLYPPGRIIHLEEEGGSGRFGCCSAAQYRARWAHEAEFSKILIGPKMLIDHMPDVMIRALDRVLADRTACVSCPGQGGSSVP
How it was run: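 Mouse DAGLβ transiently overexpressed in HEK293T. Lysate diluted to 0.3 mg/mL in 50 mM HEPES pH 7.2, 100 mM NaCl, 5 mM CaCl₂, 0.1% Triton X-100, 10% DMSO. Compound preincubated 30 min at 37 °C, then 1 μM probe for 30 min at 37 °C, SDS-PAGE and in-gel fluorescence.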

SMILES: O=C(N1CCCCC1c1ccccc1)n1cc(-c2ccc(-c3cccc(CO)c3)cc2)nn1 (racemic)
- inhibition [1]: < 50%
- inhibition [2]: < 50%
- inhibition [3]: < 50%
- inhibition [4]: 0%

SMILES: O=C(O)c1cccc(-c2ccc(-c3cn(C(=O)N4CCCCC4Cc4ccccc4)nn3)cc2)c1 (racemic)
- inhibition [1]: < 50%
- inhibition [2]: < 50%
- inhibition [3]: < 50%
- inhibition [4]: 50%

SMILES: O=C(c1cccc(-c2ccc(-c3cn(C(=O)N4CCCCC4c4ccccc4)nn3)cc2)c1)N1CCCCC1 (racemic)
- inhibition [1]: < 50%
- inhibition [2]: < 50%
- inhibition [3]: < 50%
- inhibition [4]: 0%
